Screening data: PubChem BioAssay, several laboratories
Shown are actives, neighbours in structure and some others; about 8.8% of the full set was active somewhere.
M1 antagonist – antagonists of rat M1 muscarinic receptor; 3.4% of 64,000 active; B-score at 10 µM; AID 628; CHO-M1 cells, Fluo-4 calcium, ACh EC80 antagonist mode; stronger effect = lower value; P08482;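 active = calcium fluorescence response, raw or row-and-column corrected B-score, differing from the plate sample mean either way at a set confidence level, mostly lower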
S1P3 ag – activates the human S1P3 receptor | Q99500 | S1P3 NFAT-BLA reporter cells, agonism, FRET ratio; relative to 1 µM S1P, basal subtracted | activation, % at 4.5 µM | 0.1% of 60,000 active | AID 373;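 active = activation above the screen-wide mean plus 3 SD, cut at about 4.5% in these data, passing the limit was not always enough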
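Assay system: CHO cells stably expressing human S1P3, Gα16 and NFAT-β-lactamase reporter. Timing: overnight plating, 4 h compound 37 °C, 2 h substrate RT. Signal: β-lactamase FRET emission ratio 460/535 nm. Measure: percent activation versus median 1 µM S1P response, basal-subtracted, per plate. Repeats: primary screen single test, confirmation screen in triplicate.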
S1P1 ag-PAM – agonists and agonism potentiators of human S1P1 receptor; AID 449; S1P1 CRE-bla cells, forskolin, beta-lactamase FRET, potentiator mode; S1P1 agonist co-added at EC20, 2 nM; 100% = saturating reference agonist, 0% = basal; activation, % at 9.5 µM; 0.57% of 56,000 active;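 active = activation above a cutoff set at the mean activation of all tested compounds plus 3 SD, cut at about 54% in these data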;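 note: forskolin at 4 µM as EC80 and the EC20 agonist is SEW2871; 100% = SEW2871 at its EC100 plus forskolin at EC80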
M1 agonist – agonists of M1 muscarinic receptor; CHO-M1 cells, Fluo-4 calcium fluorescence, agonist mode; stronger effect = higher value; B-score at 10 µM; 3% of 64,000 active;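 active = fluorescence rise, raw or as B-score row- and column-corrected plate score, outside the 99.7% band of its plate's samples, either direction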
SF-1 act – activators of human nuclear receptor SF-1 | activation, % at 10 µM | CHO-K1 Gal4-SF-1 LBD luciferase reporter; % increase over DMSO SF-1-specific signal | AID 522 | Q13285 | 1.9% of 65,000 active;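 active = activation above the mean activation of all tested compounds plus 3 SD, cut at about 50% in these data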
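Material: Gal4–SF-1 LBD one-hybrid luciferase reporter in CHO-K1 cells | Amount: 4,000 cells per well | Compound dosing: 10 µM single point, 1% DMSO | Schedule: 20 h compound treatment, 37 °C | Measured by: SteadyLite luciferase luminescence | Evaluation: Percent activation versus DMSO | Control set: DMSO-treated SF-1-transfected cells as negative, DMSO-treated mock-transfected cells lacking SF-1 as background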
RORa activator – activators of human nuclear receptor RORA | P35398 | CHO-K1 Gal4-RORA LBD luciferase reporter, luminescence; percent increase over mock-subtracted basal signal | activation, % at 10 µM | 1.5% of 65,000 active | AID 560;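 active = activation above the mean of all tested compounds plus 3 SD, cut at about 49% in these data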;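 note: 0% = DMSO-treated RORA cells and 100% = added signal equal to DMSO minus mock-transfected cells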
Target sequence (P35398 whole entry, looked up, the tested form may be a part): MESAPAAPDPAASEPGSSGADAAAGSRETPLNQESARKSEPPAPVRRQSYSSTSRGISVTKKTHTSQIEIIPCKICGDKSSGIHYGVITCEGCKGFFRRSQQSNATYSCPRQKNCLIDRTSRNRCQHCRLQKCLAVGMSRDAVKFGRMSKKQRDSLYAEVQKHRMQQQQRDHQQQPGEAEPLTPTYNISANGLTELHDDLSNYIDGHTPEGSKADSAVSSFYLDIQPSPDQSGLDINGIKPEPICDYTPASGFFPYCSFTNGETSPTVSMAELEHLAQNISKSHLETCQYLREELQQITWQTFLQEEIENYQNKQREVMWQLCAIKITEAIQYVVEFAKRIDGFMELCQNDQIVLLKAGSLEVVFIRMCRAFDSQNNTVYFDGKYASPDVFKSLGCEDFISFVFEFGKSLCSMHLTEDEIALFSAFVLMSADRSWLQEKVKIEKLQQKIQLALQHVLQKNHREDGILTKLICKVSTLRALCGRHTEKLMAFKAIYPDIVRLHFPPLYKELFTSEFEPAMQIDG
M1 antag confirm – M1 muscarinic receptor (rat) antagonism, confirmed. shares compounds with M1 antagonist. CHO-M1 cells, Fluo-4 calcium, ACh EC80 antagonism; stronger effect = lower value. calcium response (max-min fluorescence) at 10 µM. 43% of 1,700 active. AID 677;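 active = calcium response below the same-plate mean of wells given acetylcholine alone at its 80%-effect dose, minus 3 SD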;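 note: raw fluorescence intensity difference in arbitrary instrument units and not normalized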
mGluR4 antag – mGluR4 (human) activity, M1 antagonist secondary assay; shares compounds with M1 antagonist; CHO-mGluR4 calcium flux, Fluo-4 fluorescence, glutamate EC80; stronger effect = lower value; fluorescence response (max-min) at 10 µM; 0.9% of 1,700 active; AID 678;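 active = fluorescence response below the plate's average for near-maximal glutamate wells, less 3 SD of those wells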;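 note: raw unnormalized fluorescence span taken in the window right after glutamate addition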
Numbers without * were called inactive.

For O=C(Nc1cccc(C(F)(F)F)c1)C1CCCN(c2ncccn2)C1 (stereo not given) the results were M1 antagonist -0.982, S1P3 ag -0.5, S1P1 ag-PAM 4.8, M1 agonist 0.3, SF-1 act 10.6 and RORa activator 11.0.
COc1ccc(OC)c(-n2c(SCC(=O)NCc3ccco3)nnc2-c2c[nH]c3ccccc23)c1 was read as M1 antagonist 0.217, S1P3 ag -0.7, S1P1 ag-PAM 2.5, M1 agonist 0.0695, SF-1 act 5.2 and RORa activator -23.3.
For Cc1ccc(NC(=O)c2c(O)c3ccccc3n(C)c2=O)nc1 the results were M1 antagonist -0.0786, M1 agonist -0.133, SF-1 act 43.9 and RORa activator 17.5.
For COC(=O)c1ccccc1NC(=O)c1cc(-c2cccs2)on1 the results were M1 antagonist -2.59*, S1P3 ag -0.1, S1P1 ag-PAM -18.6, M1 agonist -1.3, SF-1 act -7.2, RORa activator 1.9, M1 antag confirm 653 and mGluR4 antag 198.
`O=C(Nc1cccc(NS(=O)(=O)c2ccc(S(=O)(=O)NC3CC3)cc2)c1)c1ccccn1` gave M1 antagonist -1.71, S1P3 ag -0.4, S1P1 ag-PAM 22.2, M1 agonist -0.298, SF-1 act 10.1 and RORa activator 10.8.
For CCC(C(=O)NC1CCCC1)N(Cc1ccc2c(c1)OCO2)C(=O)c1snc(C(N)=O)c1N (stereo not given) the results were M1 antagonist 1.07, S1P3 ag 0.6, S1P1 ag-PAM -6.8, M1 agonist 1.51, SF-1 act 9.8 and RORa activator -18.4.
Screening Cc1ccc(N(C=NC#N)CC(=O)N2CCN(c3ccccc3)CC2)cc1 returned M1 antagonist -3.39*, S1P3 ag 0.1, S1P1 ag-PAM 3.8, M1 agonist 0.2, SF-1 act -2.9, RORa activator 2.9, M1 antag confirm 565 and mGluR4 antag 212.
For CN1CCN(c2ccc(Cl)cc2NS(=O)(=O)c2ccccc2Cl)CC1 the results were M1 antagonist -3.65*, S1P3 ag -0.1, S1P1 ag-PAM -28.5, M1 agonist -1.15, SF-1 act 25.8, RORa activator 15.4, M1 antag confirm 345* and mGluR4 antag 261.
Screening CSCCC(C(=O)Nc1ccc2c(c1)OCO2)N1C(=O)c2ccccc2C1=O (stereo not given) returned M1 antagonist 0.204, M1 agonist 0.845, SF-1 act 13.8 and RORa activator -0.3.
`CCCc1nc2c(sc3nc4c(cc32)COC(C)(C)C4)c(=O)n1Cc1ccco1` gave M1 antagonist 0.436, S1P3 ag -0.5, S1P1 ag-PAM 7.8, M1 agonist 0.647, SF-1 act -30.2 and RORa activator -1.1.
Cc1cc(C(=O)CSc2nncs2)c(C)n1-c1c(C)n(C)n(-c2ccccc2)c1=O was read as M1 antagonist -9.12*, S1P3 ag 0.6, S1P1 ag-PAM -13.6, M1 agonist -2.45, SF-1 act 10.5, RORa activator -7.5, M1 antag confirm 215* and mGluR4 antag 195.
For COc1ccc(Cl)cc1C(=O)NCC(c1ccco1)N1CCCC1 (stereo not given) the results were M1 antagonist -4.64*, M1 agonist -0.15, SF-1 act -10.9, RORa activator -11.1, M1 antag confirm 390* and mGluR4 antag 236.
For Cc1cc(C)n(C(=O)C23CC4CC(CC(C4)C2)C3)n1 the results were M1 antagonist 0.384, S1P3 ag 0.2, S1P1 ag-PAM -8.1, M1 agonist -0.161, SF-1 act -0.8 and RORa activator -30.2.
OC(COc1ccc(C2C=CCC2)cc1)CN1CCCCC1 (stereo not given) was read as M1 antagonist -4.08*, S1P3 ag -1.0, M1 agonist -1.09, SF-1 act 1.7, RORa activator -11.0, M1 antag confirm 422* and mGluR4 antag 246.
